# This is a sample that favours compounds with a hit; in the whole collection about 2.6% have one here.
# MC4R ag barr: human MC4R agonism via beta-arrestin | 360,000 compounds, 0.98% hits | P32245 | activation, % at 8.9 µM | AID 540308 | U2OS MC4R beta-arrestin complementation, luminescence; percent of melanotan II response, DMSO zero;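 active = activation above a per-plate cutoff, the mean activation of sample wells on that plate plus 3 SD, cut at about 8% in these data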
# EP2 modulator: modulates human prostaglandin E2 receptor EP2 signaling; induction, % at 25 µM; 260,000 compounds, 0.83% hits; P43116; AID 940; EP2-expressing cells, cAMP HTRF FRET, PGE2 co-stimulation;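 active = compounds whose cAMP rise, as percent of the full-agonist control response, exceeds 60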;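 also: rat C6 glioma line stably carrying human EP2 under a CMV promoter; the protocol text gives 20 µM as final concentration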
# Target sequence (P43116 whole entry, looked up): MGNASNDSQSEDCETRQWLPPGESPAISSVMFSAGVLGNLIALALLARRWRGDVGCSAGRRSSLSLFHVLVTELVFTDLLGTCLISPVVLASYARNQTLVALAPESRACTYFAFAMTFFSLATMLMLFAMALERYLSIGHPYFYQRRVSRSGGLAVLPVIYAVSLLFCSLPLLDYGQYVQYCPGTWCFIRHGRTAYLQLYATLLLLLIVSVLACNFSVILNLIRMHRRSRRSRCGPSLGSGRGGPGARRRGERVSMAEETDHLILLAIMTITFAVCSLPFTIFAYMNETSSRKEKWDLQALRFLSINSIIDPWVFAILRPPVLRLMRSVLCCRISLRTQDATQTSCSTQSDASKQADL
# EP2 antag: EP2 receptor (human) inhibition | P43116 | 260,000 compounds, 0.52% hits | inhibition, % at 25 µM | C6 glioma cells expressing human EP2, cAMP TR-FRET; cells stimulated with saturating PGE2;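 active = percent inhibition above 40 after rounding to a whole number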;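 also: rat C6 glioma host cells with rolipram phosphodiesterase inhibitor present; the protocol text gives 20 µM as final concentration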
# T cell HTS: modulates CD8 T cell binding to vesicles. 2C CD8+ T cell-vesicle binding, flow cytometry; hits give low values. response (vesicle binding), % at 7 µM. 330,000 compounds, 0.068% hits. AID 2052;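 active = response, share of CD8 T cells binding vesicles, and their 90th percentile fluorescence all below set limits, cut at about 80% in these data, passing the limit was not always enough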;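 also: values below 100% mean blocked vesicle binding to the CD8+ T cells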
#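 Assay system: 2C TCR transgenic mouse naive CD8+ T cells, MACS-purified | Read-out: CD8+ gate FL2 mean fluorescence as % of same-row positive control | Signal: High-throughput flow cytometry with anti-B7-1 and anti-CD8 staining | Timing: Binding step 1.5 h, 37 °C, antibody labelling 20 min, ice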
# Exocytosis inh: lytic granule exocytosis inhibition; TALL-104 LAMP-1 surface exposure, flow cytometry; cells stimulated with thapsigargin and PMA; inhibition, % at 10 µM; 360,000 compounds, 0.66% hits;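 active = inhibition above about 55%, limit read from the data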
# MC4R antag cAMP: antagonists of human melanocortin 4 receptor (MC4R); P32245; MC4R-expressing cells, MTII-stimulated cAMP, LANCE TR-FRET; inhibition, % at 6.5 µM; 360,000 compounds, 0.48% hits;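 active = inhibition above its plate's cutoff, the mean of tested wells on that plate plus 3 SD, cut at about 29% in these data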
#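 Material: human MC4R-expressing U2OS cells. Probe or stimulus: Melanotan II challenge. Dosing: 6.5 µM single dose. Times: 30-min compound, 1-h challenge, 1-h detection, room temperature. Technique: TR-FRET with Eu-cAMP and labeled anti-cAMP, 671 nm. Replication: singlicate.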
# Hits are given with their value; 0 = inactive; - = no result given; ! = repeats disagree.
SMILES,MC4R ag barr,EP2 modulator,EP2 antag,T cell HTS,Exocytosis inh,MC4R antag cAMP
O=C(NCc1ccccc1)C1c2ccccc2Oc2ccccc21,0,0,0,0,0,0
Cc1ccc2c(c1)c1c(n2CC(O)CN2CCCCCC2)CCCC1 (configuration not stated),0,-,-,0,0,0
Cc1cccc(-n2c(=O)[nH]c3c(C(N)=O)nc(CC(C)C)nc32)c1,0,0,0,0,0,0
Cc1ccc(C)c(N2CCN(Cc3nnnn3CC3CCCO3)CC2)c1 (configuration not stated),-,0,0,-,-,-
CC(C)C1Cc2c(C#N)c(N)sc(=S)c2CO1 (configuration not stated),0,0,58.9,0,0,0
O=C(Nc1nc2c(Br)cc(Br)cc2c(=O)s1)c1ccco1,0,65,0,0,0,0
CCCCCCC#Cc1ccc2c(c1)COc1c3ccccc3nn1-2,0,0,0,0.0,0,0
O=C(O)c1ccccc1CN1CCC[C@@H](C(=O)O)C1,-,0,48.2,-,-,-
Cc1cc(C)c2nc(NC(=O)c3ccco3)sc2c1,0,-,-,0,0,0
CSC(SC)=C(C#N)C(=O)c1ccccc1,24.3,0,48.2,0,56.1,38.5
CCCCCc1c2c(cc(O)c1C(=O)O)OC(=O)c1cc(C(=O)CCCC)c(OC)cc1O2,0,-,-,0,0,0
C#CCOCCOCCOCCNc1nc(N2CCN(C(=O)[C@H]([C@@H](C)O)n3cc(CCCCN)nn3)CC2)nc(N2CCN(C(=O)[C@H](C)n3cc(CCC(=O)O)nn3)CC2)n1,0,-,-,-,0,0
Cc1[nH]n2c(=O)c3c(nc2c1-c1ccc(Cl)cc1)CCC3,0,0,0,0,0,0
Cc1ccc(C(=O)C2=C(O)C(=O)N(Cc3ccccc3)C2c2cccnc2)o1 (configuration not stated),0,61.3,0,0,0,0
Cc1ccc(C(=O)N2C(=O)C(c3ccccc3)Oc3ccccc32)cc1 (configuration not stated),0,87,0,0,0,0
CC1=C(C(=O)OCC(C)C)C(c2cccc(F)c2)N2C(=O)C(C)SC2=N1 (configuration not stated),0,0,0,0,59,0
FC(F)(F)c1nc2ccccc2nc1N/N=C/c1c(Cl)cccc1Cl,8.3,0,0,0,0,0
C/C(=N\NC1=NCCN1)c1cn(C2=NCCN2)nc1C,-,0,49,-,-,-
CCc1cc(C(=O)OC)c(NC(=O)C2CC(=O)NN2Cc2ccccc2)s1 (configuration not stated),0,63,0,0,0,0
O=C(c1ccc(Cl)cc1)N1CCn2c1nc1ccccc12,0,0,97.1,0,0,0
CC(=O)Nc1ccc(S(=O)(=O)NNC(=O)COc2cc(C)ccc2C(C)C)cc1,0,0,0,0,0,0
Cc1cc(C)n(C(=O)CCCCCCCCC(=O)n2nc(C)cc2C)n1,0,60.8,0,0,0,0
COc1cccc(C2C(C(=O)OC(C)C)=C(C)N=C3SCC(=O)N32)c1 (configuration not stated),-,0,0,-,-,-
O=C(Cn1c(=O)oc2cc(S(=O)(=O)N3CCCCCC3)ccc21)NC1CCCCC1,0,0,0,0,0,0
COc1ccc(CCC(=O)N2c3ccccc3N=C(c3ccc4c(c3)OCO4)C2C(=O)Nc2ccc(OC)cc2)cc1 (configuration not stated),-,-,-,-,0,-
SMILES,MC4R ag barr,EP2 modulator,EP2 antag,T cell HTS,Exocytosis inh,MC4R antag cAMP
COc1ccc(-c2cccc(C(=O)Nc3ccc(C)cc3)c2)cc1,8.6,0,0,0,0,0
CC(=O)c1cccc2c(O)c(C3=Nc4ccccc4C3=O)[nH]c12,0,0,47,0,0,0
O=C1c2ccccc2C(Nc2cccc(C(F)(F)F)c2)N1Cc1ccco1 (configuration not stated),0,61,0,0,0,0
Cc1cc(C)cc(C(=O)NC(CC(N)=O)c2ccc(NC3CCCCCCCCCCC3)c([N+](=O)[O-])c2)c1 (configuration not stated),0,-,-,0,0,0
O=C(Nc1ccccc1N1CCCCC1)c1cccs1,0,61,0,0,0,0
COc1ccc(CN2C(=S)NC(C)(C)CC2(C)O)cc1 (configuration not stated),0,0,0,0,0,0
Cc1cc(=O)oc2cc(OCC3CC(c4ccc(Cl)cc4)=NO3)ccc12 (configuration not stated),0,0,0,0,0,0
OCC1(Cc2ccc(F)cc2F)CCCN(CCCc2ccccc2)C1 (configuration not stated),9.5,-,-,0,0,0
CCOC(=O)c1oc2ccccc2c1NC(=O)c1cccc(OC)c1,0,62.7,0,0,0,0
